Test results reported in article PMC5183561 (European journal of pharmacology, 2016).
Read-outs that look alike come from different tables or passages of the source. Where no end group is shown, it is not given here. [ ]: non-standard residue; d: D form. Dmt = Cc1cc(O)cc(C)c1C[C@H](N)C(=O)O; PWT2 core = not defined here

What was measured:
[1] = system: rhesus monkeys (Macaca mulatta); test: Warm water tail-withdrawal assay in monkeys; format: in vivo; settings: n = 4; for duration of antinociception: 50°C water
[2] = system: rhesus monkeys (Macaca mulatta); test: Overt side effects; format: in vivo; settings: 0.3-3 nmol i.t.
[3] = biological target: T1, recombinant human kappa opioid receptor (Homo sapiens, UniProt P41145); test: Displacement binding of [3H]-DPN, CHOkappa cell membranes; settings: vs [Dmt^1]N/OFQ(1-13)-NH2
[4] = biological target: human recombinant mu receptor (Homo sapiens, UniProt P35372); test: Calcium mobilization, CHO cells coexpressing mu and Gαqi5; format: cell-based
[5] = biological target: mu-RLuc/Gβ1-RGFP (Homo sapiens, UniProt P35372); test: BRET mu/G-protein interaction, SH-SY5Y membranes; format: biochemical; settings: intrinsic activity, dermorphin = 1.00
[6] = biological target: human recombinant kappa receptor (Homo sapiens, UniProt P41145); test: Calcium mobilization, CHO cells coexpressing kappa and Gαqi5; format: cell-based; settings: intrinsic activity, dynorphin A = 1.00
[7] = biological target: mu-RLuc/β-arrestin 2-RGFP (Homo sapiens, UniProt P35372); test: BRET mu/β-arrestin 2 interaction, SH-SY5Y whole cells; format: cell-based; settings: intrinsic activity, dermorphin = 1.00, inactive = inactive up to 1 μM
[8] = system: NOP over opioid receptors; test: In vitro functional assays, NOP selectivity summary; set-up: species or system human; settings: range over functional assays
[9] = system: NOP and classical opioid receptors; test: Calcium mobilization, summary over the four cell lines; format: cell-based, human
[10] = biological target: NOP-RLuc/β-arrestin 2-RGFP (Homo sapiens, UniProt P41146); test: BRET NOP/β-arrestin 2 interaction, HEK-293 whole cells; format: cell-based
[11] = biological target: T2, human recombinant NOP receptor (Homo sapiens, UniProt P41146); test: Stimulated [35S]GTPγS binding, CHONOP membranes; format: biochemical; settings: intrinsic activity, N/OFQ = 1.00, n≥5
[12] = system: NOP and classical opioid receptors; test: Receptor binding studies, summary over all four receptors; set-up: species or system human; settings: at all receptors (NOP, mu, kappa, delta), vs [Dmt^1]N/OFQ(1-13)-NH2
Outline: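 CHO membranes expressing human receptors (20–40 μg protein) were incubated 1 h at room temperature in 50 mM Tris, 0.5% BSA with test compound (1 pM–10 μM). […] Bound ligand was collected by filtration on PEI-soaked GF/B filters.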

[13] = biological target: recombinant human mu opioid receptor (Homo sapiens, UniProt P35372); test: Stimulated [35S]GTPγS binding, CHOmu membranes; format: biochemical
[14] = biological target: recombinant human delta opioid receptor (Homo sapiens, UniProt P41143); test: Stimulated [35S]GTPγS binding, CHOdelta membranes; format: biochemical; settings: intrinsic activity, DPDPE = 1.00, n≥5
[15] = biological target: T1, recombinant human kappa opioid receptor; test: Stimulated [35S]GTPγS binding, CHOkappa membranes; format: biochemical
[16] = biological target: NOP-RLuc/Gβ1-RGFP (Homo sapiens, UniProt P41146); test: BRET NOP/G-protein interaction, HEK-293 membranes; format: biochemical
[17] = biological target: T2, human recombinant NOP receptor; test: Calcium mobilization, CHO cells coexpressing NOP and Gαqi5; format: cell-based
[18] = biological target: delta receptor (Homo sapiens, UniProt P41143); test: Calcium mobilization, CHO cells coexpressing delta and GαqG66Di5; format: cell-based
[19] = system: rhesus monkeys (Macaca mulatta); test: Scratching responses in monkeys after intrathecal administration; format: in vivo; settings: 3 nmol i.t., any time point, n = 4
[20] = biological target: T3, human recombinant mu opioid receptor (human, UniProt P35372 1-400); test: cell-based or functional assay
[21] = biological target: T3, human recombinant mu opioid receptor; test: radioligand binding
[22] = biological target: human recombinant delta opioid receptor (human, UniProt P41143 1-372); test: radioligand binding
[23] = biological target: human recombinant kappa opioid receptor (human, UniProt P41145 1-380); test: radioligand binding
[24] = biological target: human recombinant N/OFQ (NOP) receptor (human, UniProt P41146 1-370); test: radioligand binding
[25] = biological target: T3, human recombinant mu opioid receptor; test: radioligand binding; remark: listed apart in the source
[26] = agonist stimulated over basal specific binding, mean ± S.E.M.

T3 sequence (P35372 whole entry): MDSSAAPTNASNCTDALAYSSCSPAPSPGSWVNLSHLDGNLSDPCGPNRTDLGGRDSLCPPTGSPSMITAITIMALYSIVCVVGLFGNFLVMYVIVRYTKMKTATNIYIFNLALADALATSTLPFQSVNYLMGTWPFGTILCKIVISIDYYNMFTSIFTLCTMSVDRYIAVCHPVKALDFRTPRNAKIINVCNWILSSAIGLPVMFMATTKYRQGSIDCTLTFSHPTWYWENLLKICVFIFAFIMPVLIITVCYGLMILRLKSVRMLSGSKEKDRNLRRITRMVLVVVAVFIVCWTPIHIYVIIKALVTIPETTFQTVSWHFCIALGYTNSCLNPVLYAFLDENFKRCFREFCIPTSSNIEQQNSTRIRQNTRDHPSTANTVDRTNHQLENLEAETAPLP
Sequence of human recombinant mu receptor (P35372 whole entry): as above
T1 sequence (P41145 whole entry): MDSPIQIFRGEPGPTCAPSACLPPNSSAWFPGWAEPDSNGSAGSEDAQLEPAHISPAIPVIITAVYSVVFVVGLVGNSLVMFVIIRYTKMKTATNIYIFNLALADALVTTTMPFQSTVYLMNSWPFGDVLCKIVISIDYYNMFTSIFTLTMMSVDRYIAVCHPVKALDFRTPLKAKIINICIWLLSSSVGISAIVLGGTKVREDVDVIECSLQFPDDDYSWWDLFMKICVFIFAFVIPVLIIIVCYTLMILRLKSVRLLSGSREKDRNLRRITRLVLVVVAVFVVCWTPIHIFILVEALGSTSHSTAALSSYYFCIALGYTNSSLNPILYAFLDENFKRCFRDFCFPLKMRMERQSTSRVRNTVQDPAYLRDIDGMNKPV
T2 sequence (P41146 whole entry): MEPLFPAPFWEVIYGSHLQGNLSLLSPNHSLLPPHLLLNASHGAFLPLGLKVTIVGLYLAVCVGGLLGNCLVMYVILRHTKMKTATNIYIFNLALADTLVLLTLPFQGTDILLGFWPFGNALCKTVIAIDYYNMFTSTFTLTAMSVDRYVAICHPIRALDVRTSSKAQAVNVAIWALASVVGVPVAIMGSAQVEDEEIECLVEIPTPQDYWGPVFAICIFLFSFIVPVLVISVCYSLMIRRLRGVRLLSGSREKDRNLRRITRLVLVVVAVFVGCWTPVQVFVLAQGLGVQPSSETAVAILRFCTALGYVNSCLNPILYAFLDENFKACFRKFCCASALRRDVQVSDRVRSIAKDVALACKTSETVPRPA
Sequence of recombinant human mu opioid receptor (P35372 whole entry): as the sequence (P35372 whole entry) above
Sequence of human recombinant kappa opioid receptor (P41145 whole entry): as the sequence (P41145 whole entry) above
Sequence of human recombinant N/OFQ (NOP) receptor (P41146 whole entry): as the sequence (P41146 whole entry) above
Sequence of human recombinant delta opioid receptor (P41143 whole entry, stated change not applied): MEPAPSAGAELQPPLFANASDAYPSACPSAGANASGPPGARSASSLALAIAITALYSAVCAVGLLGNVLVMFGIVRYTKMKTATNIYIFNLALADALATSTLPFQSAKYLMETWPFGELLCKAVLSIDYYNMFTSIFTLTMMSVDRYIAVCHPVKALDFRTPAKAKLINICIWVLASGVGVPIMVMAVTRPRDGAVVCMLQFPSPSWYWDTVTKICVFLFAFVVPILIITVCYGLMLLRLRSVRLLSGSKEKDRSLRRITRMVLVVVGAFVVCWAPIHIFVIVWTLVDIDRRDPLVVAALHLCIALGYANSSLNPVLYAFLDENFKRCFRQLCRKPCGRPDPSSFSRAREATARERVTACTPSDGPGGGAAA
Sequence of delta receptor (P41143 whole entry): as the sequence (P41143 whole entry, stated change not applied) above
Sequence of human recombinant kappa receptor (P41145 whole entry): as the sequence (P41145 whole entry) above
Sequence of recombinant human delta opioid receptor (P41143 whole entry): as the sequence (P41143 whole entry, stated change not applied) above

In the case of `O=C1CC[C@@]2(O)[C@H]3Cc4ccc(O)c5c4[C@@]2(CCN3CC2CC2)[C@H]1O5` [naltrexone, Naltrexone, reference compound], the “effect of antagonist on i.t. PWT2-[Dmt^1] (3 nmol)-induced antinociception” value ([1]; naltrexone 0.03 mg/kg s.c., given 1 h 10 min after PWT2-[Dmt^1]) is reported as “inactive”.

In the case of `Cc1cc(O)cc(C)c1C[C@H](N)C(=O)NCC(=O)NCC(=O)N[C@@H](Cc1ccccc1)C(=O)N[C@H](C(=O)NCC(=O)N[C@@H](C)C(=O)N[C@@H](CCCNC(=N)N)C(=O)N[C@@H](CCCCN)C(=O)N[C@@H](CO)C(=O)N[C@@H](C)C(=O)N[C@@H](CCCNC(=N)N)C(=O)N[C@@H](CCCCN)C(=O)N[C@@H](CSC1CC(=O)N(CCC(=O)NCCCN(CCCCN(CCCNC(=O)CCN2C(=O)CC(SC[C@H](NC(=O)[C@H](CCCCN)NC(=O)[C@H](CCCNC(=N)N)NC(=O)[C@H](C)NC(=O)[C@H](CO)NC(=O)[C@H](CCCCN)NC(=O)[C@H](CCCNC(=N)N)NC(=O)[C@H](C)NC(=O)CNC(=O)[C@@H](NC(=O)[C@H](Cc3ccccc3)NC(=O)CNC(=O)CNC(=O)[C@@H](N)Cc3c(C)cc(O)cc3C)[C@@H](C)O)C(N)=O)C2=O)CCCNC(=O)CCN2C(=O)CC(SC[C@H](NC(=O)[C@H](CCCCN)NC(=O)[C@H](CCCNC(=N)N)NC(=O)[C@H](C)NC(=O)[C@H](CO)NC(=O)[C@H](CCCCN)NC(=O)[C@H](CCCNC(=N)N)NC(=O)[C@H](C)NC(=O)CNC(=O)[C@@H](NC(=O)[C@H](Cc3ccccc3)NC(=O)CNC(=O)CNC(=O)[C@@H](N)Cc3c(C)cc(O)cc3C)[C@@H](C)O)C(N)=O)C2=O)CCCNC(=O)CCN2C(=O)CC(SC[C@H](NC(=O)[C@H](CCCCN)NC(=O)[C@H](CCCNC(=N)N)NC(=O)[C@H](C)NC(=O)[C@H](CO)NC(=O)[C@H](CCCCN)NC(=O)[C@H](CCCNC(=N)N)NC(=O)[C@H](C)NC(=O)CNC(=O)[C@@H](NC(=O)[C@H](Cc3ccccc3)NC(=O)CNC(=O)CNC(=O)[C@@H](N)Cc3c(C)cc(O)cc3C)[C@@H](C)O)C(N)=O)C2=O)C1=O)C(N)=O)[C@@H](C)O` (stereo partly shown) [PWT2-[Dmt^1], PWT2-[Dmt^1]N/OFQ(1-13)], the “overt side effects including sedation or motor impairment” value [2] is reported as “did not cause any overt side effects”, the “loss of affinity at kappa compared to parent compound” value [3] is reported as ~ 18 fold and the Emax ([4]; CHO, read-out: maximal effects over basal, mu) is reported as 283 ± 3%. For the same molecule, the “α ± S.E.M. mu” value ([4]; calcium mobilization, intrinsic activity, dermorphin = 1.00) was 0.87 ± 0.04, the “lower potency compared to dermorphin” value ([4]; calcium mobilization, mu) was 23 fold and the “α ± S.E.M. mu, Gβ1-protein” value [5] was 1.43 ± 0.12. The “α ± S.E.M. kappa” value [6] was 0.86 ± 0.03, the “α ± S.E.M. mu, β-arrestin2” value [7] was 0.82 ± 0.07 and the “NOP selectivity in in vitro functional assays” value [8] was 2 – 10 fold. For the same molecule, the “reduced potency compared to [Dmt^1]N/OFQ(1-13)-NH2” value [9] was 3 to 30 fold, the “α ± S.E.M. NOP, β-arrestin2” value [10] was 0.58 ± 0.10 and the duration of antinociception ([1]; 0.3 nmol i.t.) was 2 h. For the same molecule, the duration of antinociception ([1]; 1 nmol i.t.) was 6 h, the duration of antinociception ([1]; 3 nmol i.t.) was 24 h and the “α ± S.E.M. NOP” value [11] was 1.23 ± 0.13. For the same molecule, the “lower affinity than the parent peptide” value [12] was “approximately 10 fold”, the “Emax as stimulation factor, mu” value [13, 26] was 2.84 ± 0.11 fold and the “α ± S.E.M. mu” value ([13]; intrinsic activity, dermorphin = 1.00, n≥5) was 0.98 ± 0.07. The “α ± S.E.M. delta” value [14] was 0.87 ± 0.07, the “Emax as stimulation factor, kappa” value [15, 26] was 2.43 ± 0.08 fold and the “α ± S.E.M. kappa” value ([15]; intrinsic activity, dynorphin A = 1.00, n≥5) was 1.40 ± 0.11. For the same molecule, the “α ± S.E.M. NOP, Gβ1-protein” value [16] was 1.04 ± 0.04, the “reduced potency compared to N/OFQ” value ([17]; NOP) was 58 fold and the “α ± S.E.M. NOP” value ([17]; intrinsic activity, N/OFQ = 1.00) was 0.98 ± 0.08. The “potency lower than DPDPE” value ([18]; delta) was 23 fold, the “α ± S.E.M. delta” value ([18]; intrinsic activity, DPDPE = 1.00) was 0.80 ± 0.08 and the “scratching responses in 15-min observation period” value [19] was “did not significantly elicit scratching responses”.

With YAFGYPS [Dermorphin] the “stimulation of [^35S]GTPγS binding, CHO mu membranes: Emax as stimulation factor” value (shortened to “stimulation of [^35S]GTPγS binding”) [20] was 2.88 fold.

[Dmt]GGFTGARKSARKC(PWT2 core)-NH2 (reading uncertain; also: Cys14 joined to the PWT2 core by thio-Michael reaction) [PWT2-[Dmt^1]N/OFQ(1-13)] was tested, and the pKi [21] was 9.25, the pKi [22] was 8.42 and the pKi [23] was 9.13. For the same molecule, the pKi [24] was 9.13 and the “stimulation of [^35S]GTPγS binding” value [20] was 2.84 fold.

B1: [Dmt^1]N/OFQ(1-13)-NH2 (peptide)
peptide: [Dmt]GGFTGARKSARK-NH2
modifications: N-terminus assumed
SMILES: Cc1cc(O)cc(C)c1C[C@H](N)C(=O)NCC(=O)NCC(=O)N[C@@H](Cc1ccccc1)C(=O)N[C@H](C(=O)NCC(=O)N[C@@H](C)C(=O)N[C@@H](CCCNC(=N)N)C(=O)N[C@@H](CCCCN)C(=O)N[C@@H](CO)C(=O)N[C@@H](C)C(=O)N[C@@H](CCCNC(=N)N)C(=O)N[C@@H](CCCCN)C(N)=O)[C@@H](C)O
B1 was tested, and the pKi [21] was 10, the pKi [22] was 9.99 and the pKi [23] was 10.4. The pKi [24] was 10.4, the pKi [25] was 10.4 and the “stimulation of [^35S]GTPγS binding” value [20] was 3.06 fold.
